Laboratory results: ChEMBL document CHEMBL4706563, “Triphenylethylene analogues: Design, synthesis and evaluation of antitumor activity and topoisomerase inhibitors” (Eur J Med Chem, 2020)
Activity calls are given as the source filed them. The calls are words filed in the database; no cut-off is given here.

Legend:
Assay type in all cases: functional
HOP-62 = test: Antiproliferative activity against human HOP-62 cells assessed as growth inhibition at 10 uM relative to control; settings: read-out: GI
Outline: (§1)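 Single-dose screen run by the US National Cancer Institute across its 60-human tumour cell line panel. Each compound was tested at one concentration. Percent growth inhibition was recorded for each cell line.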

NCI-H522 = test: Antiproliferative activity against human NCI-H522 cells assessed as growth inhibition at 10 uM relative to control; settings: read-out: GI; outline: as §1
NCI-H460 = test: Antiproliferative activity against human NCI-H460 cells assessed as growth inhibition at 10 uM relative to control; settings: read-out: GI; outline: as §1
[1] = Antiproliferative activity against human colon cancer cells; settings: Colon cancer cell line
[2] = Antiproliferative activity against human renal cancer cells; settings: Renal cancer cell line, read-out: LC50 (the source's name)
Leukemia cell = test: Antiproliferative activity against human leukemia cells
UACC-62 = test: Antiproliferative activity against human UACC-62 cells assessed as growth inhibition at 10 uM relative to control
Outline: (§2)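 NCI 60 human tumour cell line panel screen. Compounds tested at a single dose and growth inhibition (%) determined for each line.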

SNB-75 = test: Antiproliferative activity against human SNB-75 cells assessed as growth inhibition at 10 uM relative to control; settings: read-out: GI; outline: as §2
EKVX = test: Antiproliferative activity against human EKVX cells assessed as growth inhibition at 10 uM relative to control; settings: read-out: GI; outline: as §1
LOX IMVI = test: Antiproliferative activity against human LOX IMVI cells assessed as growth inhibition at 10 uM relative to control; settings: read-out: GI; outline: as §1
BT-549 = test: Antiproliferative activity against human BT-549 cells assessed as growth inhibition at 10 uM relative to control; settings: read-out: GI; outline: as §1
OVCAR-3 = test: Antiproliferative activity against human OVCAR-3 cells assessed as growth inhibition at 10 uM relative to control; settings: read-out: GI; outline: as §1
SK-MEL-5 = test: Antiproliferative activity against human SK-MEL-5 cells assessed as growth inhibition at 10 uM relative to control; settings: read-out: GI; outline: as §2
CAKI-1 = test: Antiproliferative activity against human CAKI-1 cells assessed as growth inhibition at 10 uM relative to control; settings: read-out: GI; outline: as §1
Hs-578T = test: Antiproliferative activity against human Hs-578T cells assessed as growth inhibition at 10 uM relative to control; settings: read-out: GI; outline: as §1
DU-145 = test: Antiproliferative activity against human DU-145 cells assessed as growth inhibition at 10 uM relative to control; settings: read-out: GI; outline: as §1
MCF7 = test: Antiproliferative activity against human MCF7 cells assessed as growth inhibition at 10 uM relative to control; settings: read-out: GI; outline: as §1
M14 = test: Antiproliferative activity against human M14 cells assessed as growth inhibition at 10 uM relative to control; settings: read-out: GI; outline: as §1
NCI-H23 = test: Antiproliferative activity against human NCI-H23 cells assessed as growth inhibition at 10 uM relative to control; settings: read-out: GI; outline: as §1
PC-3 = test: Antiproliferative activity against human PC-3 cells assessed as growth inhibition at 10 uM relative to control; settings: read-out: GI; outline: as §1
786-0 = test: Antiproliferative activity against human 786-0 cells assessed as growth inhibition at 10 uM relative to control; settings: read-out: GI; outline: as §1
SF-295 = test: Antiproliferative activity against human SF-295 cells assessed as growth inhibition at 10 uM relative to control; settings: read-out: GI; outline: as §1
HCT-15 = test: Antiproliferative activity against human HCT-15 cells assessed as growth inhibition at 10 uM relative to control; settings: read-out: GI; outline: as §1
NCI-H322M = test: Antiproliferative activity against human NCI-H322M cells assessed as growth inhibition at 10 uM relative to control; settings: read-out: GI; outline: as §1
MDA-MB-468 = test: Antiproliferative activity against human MDA-MB-468 cells assessed as growth inhibition at 10 uM relative to control; settings: read-out: GI; outline: as §1
MDA-MB-231 = test: Antiproliferative activity against human MDA-MB-231 cells assessed as growth inhibition at 10 uM relative to control; settings: read-out: GI; outline: as §1
SK-MEL-2 = test: Antiproliferative activity against human SK-MEL-2 cells assessed as growth inhibition at 10 uM relative to control; settings: read-out: GI; outline: as §1
IGROV-1 = test: Antiproliferative activity against human IGROV-1 cells assessed as growth inhibition at 10 uM relative to control; settings: read-out: GI; outline: as §1
U-251 = test: Antiproliferative activity against human U251 cells assessed as growth inhibition at 10 uM relative to control; settings: read-out: GI; outline: as §2
[3] = Antiproliferative activity against human Non-small cell lung cancer cells; settings: Non-small cell lung cancer cell line
COLO 205 = test: Antiproliferative activity against human COLO 205 cells assessed as growth inhibition at 10 uM relative to control; settings: read-out: GI; outline: as §1
HCC 2998 = test: Antiproliferative activity against human HCC 2998 cells assessed as growth inhibition at 10 uM relative to control; settings: read-out: GI; outline: as §1
[4] = Antiproliferative activity against human breast cancer cells; settings: Breast cancer cell line
SK-OV-3 = test: Antiproliferative activity against human SK-OV-3 cells assessed as growth inhibition at 10 uM relative to control; settings: read-out: GI; outline: as §2
NCI/ADR-RES = test: Antiproliferative activity against human NCI/ADR-RES cells assessed as growth inhibition at 10 uM relative to control; settings: read-out: GI; outline: as §1
HL-60(TB) = test: Antiproliferative activity against human HL-60(TB) cells assessed as growth inhibition at 10 uM relative to control; settings: read-out: GI
TK-10 = test: Antiproliferative activity against human TK-10 cells assessed as growth inhibition at 10 uM relative to control; settings: read-out: GI; outline: as §2
OVCAR-8 = test: Antiproliferative activity against human OVCAR-8 cells assessed as growth inhibition at 10 uM relative to control; settings: read-out: GI; outline: as §1
HCT-116 = test: Antiproliferative activity against human HCT-116 cells assessed as growth inhibition at 10 uM relative to control; settings: read-out: GI; outline: as §1
HOP-92 = test: Antiproliferative activity against human HOP-92 cells assessed as growth inhibition at 10 uM relative to control; outline: as §1
[5] = Antiproliferative activity against human CNS cancer cells; settings: CNS cell
ACHN = test: Antiproliferative activity against human ACHN cells assessed as growth inhibition at 10 uM relative to control; settings: read-out: GI; outline: as §1
SW-620 = test: Antiproliferative activity against human SW-620 cells assessed as growth inhibition at 10 uM relative to control; settings: read-out: GI; outline: as §2
UACC-257 = test: Antiproliferative activity against human UACC-257 cells assessed as growth inhibition at 10 uM relative to control; settings: read-out: GI; outline: as §2
SF-539 = test: Antiproliferative activity against human SF-539 cells assessed as growth inhibition at 10 uM relative to control; outline: as §1
[6] = Antiproliferative activity against human prostate cancer cells; settings: Prostate tumor cell line
A549 = test: Antiproliferative activity against human A549 cells assessed as growth inhibition at 10 uM relative to control; settings: read-out: GI; outline: as §1
[7] = read-out: LC50 (the source's name)

## CC/C(=C(\c1ccccc1)c1ccc(OCCN(C)C)cc1)c1ccccc1 [TAMOXIFEN]
HOP-62
  inhibition of growth at 10 µM: 56.9%
NCI-H522
  inhibition of growth at 10 µM: 53.4%
NCI-H460
  inhibition of growth at 10 µM: 97.6%
[1]
  GI50: 1.88 µM
  TGI: 5.96 µM
[2]
  CC50: 2.59 µM
Leukemia cell
  GI50: 2.08 µM
  TGI: 6.42 µM
UACC-62
  growth inhibition (GI): inactive
SNB-75
  inhibition of growth at 10 µM: 60.1%
EKVX
  inhibition of growth at 10 µM: 40%
LOX IMVI
  inhibition of growth at 10 µM: -43.9%
BT-549
  inhibition of growth at 10 µM: 30.2%
OVCAR-3
  inhibition of growth at 10 µM: 47.1%
SK-MEL-5
  inhibition of growth at 10 µM: -95.2%
CAKI-1
  inhibition of growth at 10 µM: 70.9%
Hs-578T
  inhibition of growth at 10 µM: 39.5%
DU-145
  inhibition of growth at 10 µM: 34.6%
MCF7
  inhibition of growth at 10 µM: -10.3%
M14
  inhibition of growth at 10 µM: -75%
NCI-H23
  inhibition of growth at 10 µM: 39.7%
PC-3
  inhibition of growth at 10 µM: 65.6%
786-0
  inhibition of growth at 10 µM: -41%
SF-295
  inhibition of growth at 10 µM: 59.8%
HCT-15
  inhibition of growth at 10 µM: 92.4%
NCI-H322M
  inhibition of growth at 10 µM: 34%
MDA-MB-468
  inhibition of growth at 10 µM: -13.3%
MDA-MB-231
  inhibition of growth at 10 µM: 54.8%
SK-MEL-2
  inhibition of growth at 10 µM: 31.5%
IGROV-1
  inhibition of growth at 10 µM: 58.8%
U-251
  inhibition of growth at 10 µM: 95.2%
[3]
  GI50: 4.01 µM
  TGI: 9.2 µM
[3]; [7]
  CC50: 2.6 µM
COLO 205
  inhibition of growth at 10 µM: -89%
HCC 2998
  inhibition of growth at 10 µM: 83.7%
[4]
  GI50: 3.05 µM
  TGI: 10.4 µM
[4]; [7]
  CC50: 2.83 µM
SK-OV-3
  inhibition of growth at 10 µM: 33.2%
NCI/ADR-RES
  inhibition of growth at 10 µM: 56.8%
HL-60(TB)
  inhibition of growth at 10 µM: 60.4%
TK-10
  inhibition of growth at 10 µM: 48.1%
OVCAR-8
  inhibition of growth at 10 µM: 39.5%
HCT-116
  inhibition of growth at 10 µM: 73.8%
HOP-92
  growth inhibition (GI): inactive
[5]
  GI50: 4.04 µM
  TGI: 10.6 µM
[5]; [7]
  CC50: 44.1 µM
ACHN
  inhibition of growth at 10 µM: 39.4%
SW-620
  inhibition of growth at 10 µM: 95.1%
UACC-257
  inhibition of growth at 10 µM: -64.3%
SF-539
  growth inhibition (GI): inactive
[6]
  GI50: 4.4 µM
  TGI: 11.1 µM
[6]; [7]
  CC50: 233 µM
A549
  inhibition of growth at 10 µM: 50.2%
